Each block holds one compound with its values, some of them ahead of it.
Legend:
[1] = target: T1, Muscarinic acetylcholine receptor M1 (Rattus norvegicus, UniProt P08482); experiment: M1 agonist activity estimated by rat superior cervical ganglion depolarization; assay type: functional, tissue-based
T1 sequence (P08482 whole entry): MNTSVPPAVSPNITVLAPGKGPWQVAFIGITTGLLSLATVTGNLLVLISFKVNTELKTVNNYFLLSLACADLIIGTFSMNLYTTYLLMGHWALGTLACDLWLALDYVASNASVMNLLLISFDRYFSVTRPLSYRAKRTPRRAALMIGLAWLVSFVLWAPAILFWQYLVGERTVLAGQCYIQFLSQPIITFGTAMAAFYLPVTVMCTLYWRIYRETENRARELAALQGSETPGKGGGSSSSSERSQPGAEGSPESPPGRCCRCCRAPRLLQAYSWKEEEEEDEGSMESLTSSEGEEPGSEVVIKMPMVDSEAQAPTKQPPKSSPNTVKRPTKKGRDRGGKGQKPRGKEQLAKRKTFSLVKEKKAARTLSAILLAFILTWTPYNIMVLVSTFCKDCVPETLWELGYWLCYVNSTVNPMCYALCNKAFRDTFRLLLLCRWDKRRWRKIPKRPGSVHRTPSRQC

[2] = target: Muscarinic acetylcholine receptor M3 (Cavia porcellus)
[3] = species: Rattus norvegicus; experiment: Ratio of binding affinity at [3H]quinuclidinyl benzilate binding on rat brain stem homogenate to [3H]pirenzepine binding on rat brain homogenate
[4] = target: Muscarinic acetylcholine receptor; experiment: In vitro binding affinity for muscarinic receptor by displacing [3H]quinuclidinyl benzilate binding on rat brain homogenate; assay type: tissue-based
How it was run: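 Two concentration–response curves, five concentrations covering 3 decades, triplicates. IC50 estimated from hand-drawn log concentration–response curves and converted to Ki with Cheng–Prusoff equation.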

[5] = species: Rattus norvegicus; experiment: Ratio of binding affinity at [3H]quinuclidinyl benzilate binding on rat brain homogenate to [3H]- Oxotremorine-M binding on rat brain homogenate; assay type: functional
How it was run: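 Ago ratio computed as Ki from [³H]QNB binding to whole rat brain homogenate divided by Ki from [³H]oxotremorine-M binding to whole rat brain homogenate.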

[6] = target: T1, Muscarinic acetylcholine receptor M1; experiment: In vitro binding affinity for muscarinic M1 receptor by displacing [3H]pirenzepine binding on rat brain homogenate.; assay type: tissue-based
How it was run: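 Two complete curves, five test concentrations spanning 3 decades, each in triplicate. IC50 read from hand-drawn log concentration–response curves, converted to Ki by Cheng–Prusoff.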

[7] = target: Muscarinic acetylcholine receptor; experiment: In vitro binding affinity for muscarinic receptor by displacing [3H]oxotremorine-M binding on rat brain homogenate.; assay type: tissue-based
How it was run: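 Duplicate full curves of five drug concentrations over 3 decades, triplicate points. IC50 taken from hand-drawn log curves; Ki via Cheng–Prusoff.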

[8] = target: Muscarinic acetylcholine receptor; experiment: In vitro binding affinity for muscarinic receptor by displacing [3H]quinuclidinyl benzilate binding on rat brain stem homogenate.; assay type: tissue-based
How it was run: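 Two full curves, five test concentrations over 3 decades in triplicate. Hand-drawn log curves gave IC50; Ki by Cheng–Prusoff.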

[9] = target: Muscarinic acetylcholine receptor M2 (Mus musculus) (UniProt Q9ERZ4); experiment: In vivo determination of peripheral M2 receptor mediated hypothermia, cholinergic side effect
[10] = target: Muscarinic acetylcholine receptor M2 (Mus musculus) (UniProt Q9ERZ4); experiment: In vivo determination of peripheral M2 receptor mediated salivation, cholinergic side effect
[11] = target: Muscarinic acetylcholine receptor M2 (Mus musculus) (UniProt Q9ERZ4); experiment: In vivo determination of peripheral M2 receptor mediated tremor, cholinergic side effect

SMILES: CN1CCC=C(c2cnn(C)n2)C1
EC50 [1]: ≥ 430 nM
EC50 [2]: 130 nM
Ratio [3]: 4.5
Ki [4]: 280 nM
Ratio [5]: 360
Ki [6]: 35 nM
Ki [7]: 0.78 nM
Ki [8]: 160 nM

SMILES: CN1CCCC(c2nnn(C)n2)C1 (racemic)
Ki [6]: 4800 nM
Ki [7]: 1200 nM

SMILES: C#CCn1ncc(C2CCCNC2)n1 (single isomer, unassigned; (+)) [listing 1 of 2 here]
ED50 [9]: 23 µmol/kg
ED50 [10]: 7 µmol/kg
Ratio [3]: 0.2
ED50 [11]: 32 µmol/kg
Ratio [5]: 44

SMILES: C#CCn1ncc(C2=CC(C)CNC2)n1 (stereo unspecified)
Ki [6]: 30 nM
Ki [7]: 31 nM

SMILES: CCCN1CCC=C(c2nnn(CC)n2)C1
Ki [6]: 900 nM
Ki [7]: 450 nM

SMILES: C=Cn1nnc(C2=CCCN(C)C2)n1
Ratio [3]: 0.8
Ki [4]: 230 nM
Ratio [5]: 2.5
Ki [6]: 120 nM
Ki [7]: 92 nM
Ki [8]: 90 nM

SMILES: CCn1nnc(C2=CCCN(C)C2)n1 [ALVAMELINE]
EC50 [1]: ≥ 2000 nM
ED50 [9]: > 120 µmol/kg
ED50 [10]: > 120 µmol/kg
ED50 [11]: > 120 µmol/kg
Ki [4]: 430 nM
Ki [6]: 36 nM
Ki [7]: 9.2 nM
Ki [8]: 340 nM

SMILES: C#CCn1ncc(C2CCCNC2)n1 (stereo in doubt; (-)-15c)
Ki [4]: 270 nM
Ki [6]: 140 nM
Ki [7]: 7.8 nM

SMILES: C=CCn1ncc(C2CCCNC2)n1 (racemic)
ED50 [9]: > 350 µmol/kg
ED50 [10]: 320 µmol/kg
Ratio [3]: 3
ED50 [11]: > 350 µmol/kg
Ratio [5]: 36

SMILES: CCn1nnc(C2CCCNC2)n1 (racemic)
Ki [6]: 1100 nM
Ki [7]: 230 nM

SMILES: C#CCn1ncc(C2CCCNC2)n1 (single isomer, unassigned; (+)) [listing 2 of 2 here]
Ki [4]: 230 nM
Ki [6]: 170 nM
Ki [7]: 5.2 nM
Ki [8]: 30 nM

More lines, now with the values ahead:

Ki [6]: 1400 nM
Ki [7]: 340 nM
SMILES: CCCCN1CCC=C(c2nnn(CC)n2)C1

Ratio [3]: 2.5
Ki [4]: 47 nM
Ratio [5]: 18
Ki [6]: 15 nM
Ki [7]: 2.6 nM
Ki [8]: 38 nM
SMILES: CCCn1ncc(C2=CCCN(C)C2)n1

Ki [6]: 770 nM
Ki [7]: 990 nM
SMILES: CCn1cc(C2=CCCN(C)C2)nn1

Ratio [3]: 3.2
Ki [4]: 530 nM
Ratio [5]: 6.2
Ki [6]: 84 nM
Ki [7]: 85 nM
Ki [8]: 270 nM
SMILES: CC(C)n1nnc(C2=CCCN(C)C2)n1

Ratio [3]: 1.3
Ki [4]: 250 nM
Ratio [5]: 51
Ki [6]: 100 nM
Ki [7]: 4.9 nM
Ki [8]: 130 nM
SMILES: CCCCn1ncc(C2=CCCNC2)n1

Ki [6]: 1700 nM
Ki [7]: 318 nM
SMILES: CCn1nncc1C1=CCCN(C)C1

Ratio [3]: 0.9
Ki [4]: 790 nM
Ratio [5]: 130
Ki [6]: 250 nM
Ki [7]: 6.1 nM
Ki [8]: 230 nM
SMILES: CN1CCC=C(c2nnn(C)n2)C1

Ki [6]: 900 nM
Ki [7]: 180 nM
SMILES: CC1CC=C(c2nnn(C)n2)CN1 (stereo unspecified)

Ratio [3]: 2.8
Ki [4]: 38 nM
Ratio [5]: 0.5
Ki [6]: 27 nM
Ki [7]: 71 nM
Ki [8]: 75 nM
SMILES: CCCCCCCCn1nnc(C2=CCCN(C)C2)n1

Ratio [3]: 5.9
Ki [4]: 81 nM
Ratio [5]: 16
Ki [6]: 37 nM
Ki [7]: 5 nM
Ki [8]: 220 nM
SMILES: CCCCn1nnc(C2=CCCN(C)C2)n1

Ki [6]: 180 nM
Ki [7]: 69 nM
SMILES: CC1C=C(c2nnn(C)n2)CNC1 (stereo unspecified)

Ratio [3]: 4.2
Ki [4]: 130 nM
Ratio [5]: 8.1
Ki [6]: 26 nM
Ki [7]: 16 nM
Ki [8]: 110 nM
SMILES: CCCCCn1nnc(C2=CCCN(C)C2)n1

Ratio [3]: 2.3
Ki [4]: 230 nM
Ratio [5]: 51
Ki [6]: 44 nM
Ki [7]: 4.5 nM
Ki [8]: 100 nM
SMILES: C#CCn1nnc(C2=CCCN(C)C2)n1

Ratio [3]: 2.9
Ki [4]: 41 nM
Ratio [5]: 26
Ki [6]: 7.7 nM
Ki [7]: 1.6 nM
Ki [8]: 22 nM
SMILES: C#CCn1ncc(C2=CCCN(C)C2)n1
